The results in this text go back to PubChem BioAssay AID652163 (Broad Institute, 2013).

For orientation: inhibition means the drop in the measured response relative to a control, in per cent.

Hit rate of the full screen: of about 360,000 compounds, about 500 (0.14%) were called active. Only a selection was taken, and actives are over-represented in it overall. Values without a mark were called inactive.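 Rule for the calls: active = mean inhibition of at least 70% across replicates, with every replicate also reaching that level; inconclusive = mean inhibition reaches 70% but some replicates fall short; inactive = mean inhibition below 70%.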

Chain of Protein S100-A4 (Homo sapiens) (P26447 whole entry, looked up): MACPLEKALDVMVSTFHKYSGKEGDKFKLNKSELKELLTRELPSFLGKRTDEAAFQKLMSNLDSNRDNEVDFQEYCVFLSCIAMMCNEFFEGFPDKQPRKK

The target of the assay is Protein S100-A4 (Homo sapiens) (UniProt P26447). Briefly: human S100A4 protein-peptide interaction blockers – biochemical, fluorescence polarization, TAMRA-MyoIIA peptide, primary screen (AID 652163). The settings on record: at 10.7 µM, active compounds read high. In short, it runs like this:
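Material: S100A4 monomer protein | Medium: HEPES pH 7.2 with CaCl2, KCl, NaCl, DTT, Triton | Reagent: Labelled myosin peptide probe, 5 nM | Doses: One dose per compound | Times: 5 min incubation before reading | Benchmarks: Neutral control DMSO, positive control TFP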
For `C[C@@H]1CCCCO[C@H](CN(C)Cc2ccccc2)[C@H](C)CN([C@H](C)CO)C(=O)c2cc(NS(=O)(=O)c3ccc(Cl)cc3)ccc2O1`, the inhibition is -1.24%.
Regarding `Cc1noc(C)c1S(=O)(=O)N(C)C[C@H]1OCCCC[C@H](C)Oc2ccc(NS(=O)(=O)c3ccccc3)cc2C(=O)N([C@H](C)CO)C[C@@H]1C`, the inhibition is 106% (active).
Regarding `Cn1cnc(S(=O)(=O)N2C[C@H](O)COC[C@@H]3O[C@H](CC(=O)NC4Cc5ccccc5C4)CC[C@H]32)c1`, the inhibition was 2.44%.
`C=CCN1C(=O)[C@]2(O[C@H](CCn3cc(CCO)nn3)[C@@H]([Si](C)(C)c3ccc(OC)cc3)[C@@H]2C)c2cc(N3CCOC3=O)ccc21`: the inhibition is 10.3%.
As to `CCCNC(=O)N1C[C@H](O)COC[C@H]2O[C@@H](CC(=O)NCc3ccncn3)CC[C@@H]21`, the inhibition is 1.59%.
Regarding `C[C@H]1CN([C@@H](C)CO)C(=O)c2cc(C#CC3CCCC3)cnc2O[C@H]1CN(C)C(=O)c1ccncc1`, the inhibition is 11.5%.
`C/C=C/c1ccc([C@H]2[C@@H](CO)N[C@@H]2CN(CC)C(=O)CN2CCOCC2)cc1`: the inhibition is -4.11%.
Take `CO[C@H]1CN(C)C(=O)c2cc(NS(=O)(=O)c3ccccc3)ccc2OC[C@H](C)NC[C@@H]1C`: the inhibition is -2.03%.
For `O=C(C[C@@H]1CC[C@H]2[C@@H](COC[C@H](O)CN2S(=O)(=O)c2ccc(F)cc2)O1)N[C@H]1CCN(Cc2ccccc2)C1`, the inhibition is 2.74%.
`COc1cccc(C(=O)Nc2ccc3c(c2)OC[C@H](C)NC[C@H](C)[C@H](OC)CN(C)C3=O)c1`: the inhibition was -5.1%.
On to `CO[C@@H]1CN(C)C(=O)c2cc(NC(=O)Nc3ccc4c(c3)OCO4)ccc2OC[C@@H](C)NC[C@@H]1C`, for which the inhibition was -4.97%.
With `CN(C)C(=O)c1ccc(-c2ccc([C@@H]3[C@H](C#N)N(C(=O)C4CC4)[C@H]3CO)cc2)cc1` the figure was -6.47%; with `CCCC(=O)N1CC2(C1)CN(C(=O)Nc1cccc(F)c1)[C@@H](CO)c1c2c2ccc(OC)cc2n1C`, 14.3%; with `COc1ccc(S(=O)(=O)Nc2ccc3c(c2)C(=O)N([C@@H](C)CO)C[C@H](C)[C@H](CN(C)Cc2ccc4c(c2)OCO4)OCCCC[C@H](C)O3)cc1`, -9.48%.
With `COc1ccc(CN(C)C[C@H]2Oc3ccc(NS(=O)(=O)c4ccc(C)cc4)cc3C(=O)N([C@@H](C)CO)C[C@H]2C)cc1` the figure was -4.3%; with `Cc1noc(C)c1S(=O)(=O)N(C)C[C@@H]1OCCCC[C@@H](C)Oc2ccc(NS(=O)(=O)c3ccccc3)cc2C(=O)N([C@H](C)CO)C[C@@H]1C`, -6.41%.
With `CCCC(=O)Nc1ccc2c(c1)OC[C@H](C)N(CCC(F)(F)F)C[C@@H](C)[C@H](OC)CN(C)C2=O`, the inhibition was -10.8%.
On to `CC(C)NC(=O)N[C@@H]1CC[C@@H](CCNS(=O)(=O)Cc2ccccc2)O[C@@H]1CO`, for which the inhibition was -2.44%.
As for `CCCC(=O)Nc1ccc2c(c1)C(=O)N(C)C[C@H](OC)[C@@H](C)CN(C(C)=O)[C@H](C)CO2`, the inhibition was 3.22%.
Take `O=C(NCC1CC1)[C@@H]1[C@@H](CO)[C@@H]2Cn3c(ccc(-c4ccncc4)c3=O)[C@H]1N2Cc1nccs1`: the inhibition was 5.95%.
For the compound `COCC(=O)N1[C@H](CO)[C@H](c2ccccc2)C12CN(C(=O)NC1CCCCC1)C2`, the inhibition is 14.7%.
`C[C@@H]1CN([C@@H](C)CO)C(=O)c2cccc(NC(=O)Nc3ccc(F)cc3)c2O[C@@H]1CN(C)Cc1ccc(C(=O)O)cc1`: the inhibition is 16.9%.
`C[C@@H]1CN([C@@H](C)CO)C(=O)c2cc(C3=CCCC3)cnc2O[C@H]1CN(C)Cc1ccccc1F`: the inhibition was 0.298%.
Take `C[C@H]1CCCCO[C@H](CN(C)S(C)(=O)=O)[C@@H](C)CN([C@@H](C)CO)C(=O)c2cc(NC(=O)C3CCCCC3)ccc2O1`: the inhibition was 3.69%.
In the case of `CN1CCN(C(=O)C[C@H]2CC[C@H]3[C@@H](COC[C@H](O)CN3C(=O)c3ccc(F)cc3)O2)CC1`, the inhibition is -6.97%.
In the case of `CN1C(=O)c2cc(NC(=O)C3CCCC3)ccc2OC[C@H]2O[C@H](CC(=O)NCc3ccccc3F)CC[C@H]21`, the inhibition is -2.52%.
As for `O=C(O)CSc1c2c(nc3cc(C(=O)Nc4cccc(C(F)(F)F)c4)ccc13)CCCC2`, the inhibition was 71.4% (active).
Take `C[C@@H]1CN([C@H](C)CO)C(=O)c2cc(NC(=O)Nc3ccc(F)cc3)ccc2O[C@@H](C)CCCCO[C@H]1CN(C)Cc1ccc(Cl)c(Cl)c1`: the inhibition is 4.63%.
The result for `O=C(NCC1CC1)[C@@H]1[C@@H](CO)[C@@H]2Cn3c(ccc(-c4ccccc4)c3=O)[C@H]1N2C(=O)C1CC1` reads 5.45%; that for `C[C@H](CO)N1C[C@H](C)[C@@H](CN(C)CC2CC2)Oc2ccc(NC(=O)CCCN(C)C)cc2CC1=O`, -0.322%; that for `CCCNC(=O)[C@@H]1[C@@H](CO)[C@@H]2Cn3c(cccc3=O)[C@H]1N2C(=O)C1CCC1`, 6.67%.
As for `CCS(=O)(=O)N1[C@H](CO)[C@@H](c2ccccc2)C12CN(C(=O)C1CCC1)C2`, the inhibition is -10%.
Consider `CCCNC(=O)N1CC(=O)N2[C@H](CO)[C@@H](c3ccc(-c4ccc(F)cc4)cc3)[C@H]2C1`, for which the inhibition was 120% (active).
Turning to `CC(=O)N(C)C[C@@H]1Oc2cc(-c3cccc(F)c3)ccc2S(=O)(=O)N([C@H](C)CO)C[C@H]1C`, the inhibition was -20.8%.
`CN(C)C(=O)[C@@H]1[C@@H](CO)[C@@H]2Cn3c(ccc(-c4ccccc4F)c3=O)[C@@H]2N1C(=O)C1CC1`: the inhibition is -4.07%.
With `C[C@@H]1CN([C@H](C)CO)C(=O)c2cc(NS(=O)(=O)c3cccs3)ccc2O[C@@H](C)CCCCO[C@H]1CN(C)Cc1ccc(C(F)(F)F)cc1` the figure was 15.3%; with `CC(=O)N1Cc2cc(C(=O)NCc3cc(F)cc(F)c3)nc(-c3cccc(C4=CCCC4)c3)c2[C@@H]1CCO`, -14.1%; with `Cc1noc(C)c1S(=O)(=O)N(C)C[C@H]1OCc2cn(nn2)CCCC(=O)N([C@H](C)CO)C[C@H]1C`, -10.8%.
Consider `CO[C@H]1CC[C@H]2CCN(C)C(=O)C[C@@H](c3ccccc3)CN(C)C(=O)c3cccc(C#N)c3OC[C@@H]1O2`, for which the inhibition is 0.912%.
As for `C[C@H](CO)N1C[C@H](C)[C@@H](CN(C)Cc2ccncc2)Oc2cc(Br)ccc2S1(=O)=O`, the inhibition is -8.65%.
With `COc1ccc(CN(C)C[C@H]2Oc3ccc(NC(=O)Cn4cnnn4)cc3CC(=O)N([C@@H](C)CO)C[C@@H]2C)cc1`, the inhibition is 6.98%.
As for `O=C(C[C@@H]1CC[C@@H]2[C@H](COC[C@H](O)CN2C(=O)c2ccc3c(c2)OCO3)O1)NC1CCCC1`, the inhibition is 6.17%.
With `CO[C@H]1CN(C)C(=O)c2ccc(NC(=O)Nc3ccc4c(c3)OCO4)cc2OC[C@H](C)NC[C@H]1C` the figure was 6.05%; with `CN1C(=O)c2cc(NC(=O)C3CCC3)ccc2OC[C@@H]2O[C@@H](CC(=O)NCc3ccccc3F)CC[C@@H]21`, 88.8% (active).
For `COc1cccc(C#Cc2cnc3c(c2)C(=O)N([C@@H](C)CO)C[C@H](C)[C@H](CN(C)CC2CC2)O3)c1`, the inhibition is -46.8%.
For `C[C@H]1CN([C@@H](C)CO)C(=O)c2cc(-c3cccc(F)c3)cnc2O[C@@H]1CN(C)C(=O)c1ccccn1`, the inhibition is 1.67%.
As for `CS(=O)(=O)Nc1ccc2c(c1)[C@H]1C[C@H](CC(=O)NC3CCCC3)O[C@@H](CO)[C@H]1O2`, the inhibition was 5.62%.
Consider `COc1cccc(S(=O)(=O)N[C@@H]2C=C[C@H](CC(=O)NC3CCC3)O[C@@H]2CO)c1`, for which the inhibition is 11.1%.
For `C[C@@H]1CN([C@@H](C)CO)C(=O)Cc2cc(NS(C)(=O)=O)ccc2O[C@@H]1CN(C)Cc1ccc2c(c1)OCO2`, the inhibition was -41.9%.
Take `O=C(C[C@@H]1CC[C@@H](NC(=O)Nc2ccc(F)cc2)[C@@H](CO)O1)NCCN1CCCC1`: the inhibition was -3.14%.
On to `Cc1cccc(S(=O)(=O)N2C[C@@H]3[C@H](c4ccccc42)[C@H](CO)N3CC2CCOCC2)c1`, for which the inhibition is 86.4% (active).
Consider `C[C@H](CO)N1C[C@H](C)[C@H](CN(C)S(=O)(=O)c2cccs2)OCCCC[C@H](C)Oc2ccc(NC(=O)CCCN(C)C)cc2C1=O`, for which the inhibition is 1.4%.
The result for `Cc1cccc(S(=O)(=O)N2C[C@@H]3[C@H](c4ccccc42)[C@@H](CO)N3C(=O)c2ccccc2)c1` reads 3.03%; that for `COC(=O)c1c(NC(=O)CSc2nncs2)sc2c1CCCCC2`, -2.13%; that for `CO[C@H]1CN(C)C(=O)c2cc(NC(=O)C3CCC3)ccc2OC[C@H](C)N(C)C[C@H]1C`, 6.42%.
The result for `CO[C@H]1CN(C)C(=O)c2cc(NC(=O)Nc3ccc4c(c3)OCO4)ccc2OC[C@@H](C)NC[C@@H]1C` reads 127% (active).
As for `CN1c2ccc(-c3ccccc3)cc2[C@@H]2[C@@H](CCN2C(=O)c2ccccc2)[C@H]1CO`, the inhibition is 80% (active).
Take `COc1cccc(-c2ccc3n(c2=O)C[C@H]2[C@H](CO)[C@@H](C(=O)NC4CCCC4)[C@@H]3N2C)c1`: the inhibition is 6.59%.
The result for `C[C@H]1CN([C@@H](C)CO)C(=O)c2cccc(NC(=O)Nc3ccccc3)c2O[C@@H]1CN(C)C(=O)Nc1cccc2ccccc12` reads 8.48%; that for `O=C(Nc1cccc(C(F)(F)F)c1)c1ccc(N2CCNCC2)c([N+](=O)[O-])c1`, -2.54%.
With `COc1ccc(C(=O)Nc2ccc3c(c2)OC[C@H](C)N(C(C)=O)C[C@@H](C)[C@@H](OC)CN(C)C3=O)cc1` the figure was -16%.
Consider `Cc1noc(C)c1NC(=O)Nc1ccc2c(c1)C(=O)N([C@H](C)CO)C[C@H](C)[C@@H](CN(C)S(C)(=O)=O)OCCCC[C@H](C)O2`, for which the inhibition is 7.29%.
For the compound `CO[C@H]1CN(C)C(=O)c2cc(NC(=O)C3CC3)ccc2OC[C@H](C)N(Cc2ccccc2)C[C@H]1C`, the inhibition was 3.65%.
